From ChEMBL document CHEMBL4007456, “Heterocyclyl Tetracyclines. 1. 7-Trifluoromethyl-8-Pyrrolidinyltetracyclines: Potent, Broad Spectrum Antibacterial Agents with Enhanced Activity against Pseudomonas aeruginosa” (2017)
≈ marks a conversion by molar mass, not a printed value.

How the values were obtained:
Type in all cases: functional
Acinetobacter baumannii = experiment: Antibacterial activity against gram-negative Acinetobacter baumannii AB250 by CLSI method
How it was run: (§1)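 Broth microdilution MIC per CLSI in cation-adjusted Mueller Hinton broth, prepared fresh and held at 4 °C. Defibrinated horse blood added where appropriate. Compounds serially diluted in sterile deionized water. Strains from ATCC unless otherwise noted. Runs accepted when comparator antibiotics fell within QC ranges for ATCC quality control strains.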

[1] = test system: Stenotrophomonas maltophilia; experiment: Antibacterial activity against gram-negative Stenotrophomonas maltophilia SM256 by CLSI method; how it was run: as §1
Burkholderia cenocepacia = experiment: Antibacterial activity against gram-negative Burkholderia cenocepacia BC240 by CLSI method
How it was run: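 Defibrinated horse blood added where appropriate. Compounds serially diluted in sterile deionized water. Strains from ATCC unless otherwise noted. Runs accepted when comparator antibiotics fell within QC ranges for ATCC quality control strains.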

Staphylococcus aureus [2] = experiment: Antibacterial activity against gram-positive Staphylococcus aureus SA101 by CLSI method; how it was run: as §1
Staphylococcus aureus [3] = experiment: Antibacterial activity against gram-positive Staphylococcus aureus SA161 harboring tet(M) by CLSI method
How it was run: (§2)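 CLSI broth microdilution MIC in fresh cation-adjusted Mueller Hinton broth, supplemented with defibrinated horse blood where appropriate. Compounds serially diluted in sterile deionized water. Runs accepted when comparator antibiotics against ATCC quality-control strains fell within recommended ranges.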

Staphylococcus aureus [4] = experiment: Antibacterial activity against gram-positive Staphylococcus aureus SA158 harboring tet(K) by CLSI method; how it was run: as §2
Streptococcus pneumoniae = experiment: Antibacterial activity against gram-positive Streptococcus pneumoniae SP160 harboring tet(M) by CLSI method; how it was run: as §2
Escherichia coli [5] = experiment: Antibacterial activity against gram-negative Escherichia coli EC107 by CLSI method; how it was run: as §1
Escherichia coli [6] = experiment: Antibacterial activity against gram-negative Escherichia coli EC155 harboring tet(A) by CLSI method; how it was run: as §2
Enterococcus faecalis = experiment: Antibacterial activity against gram-positive Enterococcus faecalis EFs327 harboring tet(M) by CLSI method; how it was run: as §2
Enterococcus faecium = experiment: Antibacterial activity against gram-positive Enterococcus faecium EFm404 harboring tet(M) by CLSI method; how it was run: as §2
Klebsiella pneumoniae = experiment: Antibacterial activity against gram-negative Klebsiella pneumoniae KP457 harboring blacTX-M-15 extended spectrum beta-lactamase gene by CLSI method; how it was run: as §2
Proteus mirabilis = experiment: Antibacterial activity against gram-negative Proteus mirabilis PM385 by CLSI method; how it was run: as §1
Pseudomonas aeruginosa = experiment: Antibacterial activity against gram-negative Pseudomonas aeruginosa PA555 by CLSI method; how it was run: as §1
Enterobacter cloacae = experiment: Antibacterial activity against gram-negative Enterobacter cloacae EC1603 harboring tet(A) by CLSI method; how it was run: as §2

Row | SMILES | MIC (Acinetobacter baumannii) [µg/mL] | MIC [1] [µg/mL] | MIC (Burkholderia cenocepacia) [µg/mL] | MIC (Staphylococcus aureus [2]) [µg/mL] | MIC (Staphylococcus aureus [3]) [µg/mL] | MIC (Staphylococcus aureus [4]) [µg/mL] | MIC (Streptococcus pneumoniae) [µg/mL] | MIC (Escherichia coli [5]) [µg/mL] | MIC (Escherichia coli [6]) [µg/mL] | MIC (Enterococcus faecalis) [µg/mL] | MIC (Enterococcus faecium) [µg/mL] | MIC (Klebsiella pneumoniae) [µg/mL] | MIC (Proteus mirabilis) [µg/mL] | MIC (Pseudomonas aeruginosa) [µg/mL] | MIC (Enterobacter cloacae) [µg/mL]
1 | CN(C)c1c(C2CCCN2)cc(O)c2c1C[C@H]1C[C@H]3[C@H](N(C)C)C(O)=C(C(N)=O)C(=O)[C@@]3(O)C(O)=C1C2=O (stereo not given in full) | > 32 | 32 (≈ 60.8 µM) | > 32 | 2 (≈ 3.8 µM) | 32 (≈ 60.8 µM) | 1 (≈ 1.9 µM) | 2 (≈ 3.8 µM) | 2 (≈ 3.8 µM) | 32 (≈ 60.8 µM) | – | – | – | – | – | –
2 | CCCN1CCC[C@H]1c1cc(O)c2c(c1C(F)(F)F)C[C@H]1C[C@H]3[C@H](N(C)C)C(O)=C(C(N)=O)C(=O)[C@@]3(O)C(O)=C1C2=O | 4 (≈ 6.74 µM) | 4 (≈ 6.74 µM) | 16 (≈ 27 µM) | 0.25 (≈ 0.421 µM) | 1 (≈ 1.68 µM) | 0.125 (≈ 0.211 µM) | ≤ 0.0156 | 1 (≈ 1.68 µM) | 2 (≈ 3.37 µM) | 1 (≈ 1.68 µM) | 1 (≈ 1.68 µM) | 16 (≈ 27 µM) | 8 (≈ 13.5 µM) | > 32 | 32 (≈ 53.9 µM)
3 | CN(C)[C@@H]1C(O)=C(C(N)=O)C(=O)[C@@]2(O)C(O)=C3C(=O)c4c(O)cc([C@@H]5CCCN5C)c(C(F)(F)F)c4C[C@H]3C[C@@H]12 | 0.25 (≈ 0.442 µM) | 0.125 (≈ 0.221 µM) | 4 (≈ 7.07 µM) | 0.125 (≈ 0.221 µM) | 2 (≈ 3.54 µM) | ≤ 0.0156 | ≤ 0.0156 | 0.0312 (≈ 0.0552 µM) | 0.5 (≈ 0.884 µM) | – | – | 2 (≈ 3.54 µM) | – | 8 (≈ 14.1 µM) | –
4 | CC1CCN(C)C1c1cc(O)c2c(c1C(F)(F)F)C[C@H]1C[C@H]3[C@H](N(C)C)C(O)=C(C(N)=O)C(=O)[C@@]3(O)C(O)=C1C2=O (stereo not given in full) | 8 (≈ 13.8 µM) | 1 (≈ 1.73 µM) | 16 (≈ 27.6 µM) | 0.5 (≈ 0.863 µM) | 4 (≈ 6.9 µM) | 0.0312 (≈ 0.0538 µM) | ≤ 0.0156 | 0.0625 (≈ 0.108 µM) | 2 (≈ 3.45 µM) | 4 (≈ 6.9 µM) | 2 (≈ 3.45 µM) | 4 (≈ 6.9 µM) | 8 (≈ 13.8 µM) | 32 (≈ 55.2 µM) | 2 (≈ 3.45 µM)
5 | CC(C)CN1CCC[C@H]1c1cc(O)c2c(c1C(F)(F)F)C[C@H]1C[C@H]3[C@H](N(C)C)C(O)=C(C(N)=O)C(=O)[C@@]3(O)C(O)=C1C2=O | > 32 | > 32 | > 32 | 2 (≈ 3.29 µM) | 2 (≈ 3.29 µM) | 1 (≈ 1.65 µM) | 0.5 (≈ 0.823 µM) | 4 (≈ 6.58 µM) | > 32 | 1 (≈ 1.65 µM) | 1 (≈ 1.65 µM) | > 32 | > 32 | > 32 | > 32
6 | CN(C)[C@@H]1C(O)=C(C(N)=O)C(=O)[C@@]2(O)C(O)=C3C(=O)c4c(O)cc([C@H]5CCCN5)c(C(F)(F)F)c4C[C@H]3C[C@@H]12 | 2 (≈ 3.63 µM) | 1 (≈ 1.81 µM) | 8 (≈ 14.5 µM) | 0.125 (≈ 0.227 µM) | 16 (≈ 29 µM) | 0.0312 (≈ 0.0566 µM) | 1 (≈ 1.81 µM) | ≤ 0.0156 | 2 (≈ 3.63 µM) | 16 (≈ 29 µM) | 4 (≈ 7.25 µM) | 0.125 (≈ 0.227 µM) | 0.5 (≈ 0.907 µM) | 8 (≈ 14.5 µM) | 8 (≈ 14.5 µM)
7 | CC1CCC(c2cc(O)c3c(c2C(F)(F)F)C[C@H]2C[C@H]4[C@H](N(C)C)C(O)=C(C(N)=O)C(=O)[C@@]4(O)C(O)=C2C3=O)N1C (stereo not given in full) | 2 (≈ 3.45 µM) | 2 (≈ 3.45 µM) | 8 (≈ 13.8 µM) | 0.5 (≈ 0.863 µM) | 1 (≈ 1.73 µM) | 0.125 (≈ 0.216 µM) | 0.0312 (≈ 0.0538 µM) | 0.5 (≈ 0.863 µM) | 2 (≈ 3.45 µM) | 2 (≈ 3.45 µM) | 1 (≈ 1.73 µM) | 8 (≈ 13.8 µM) | 4 (≈ 6.9 µM) | > 32 | 16 (≈ 27.6 µM)
8 | CN(C)[C@@H]1C(O)=C(C(N)=O)C(=O)[C@@]2(O)C(O)=C3C(=O)c4c(O)cc([C@@H]5CCCN5)c(F)c4C[C@H]3C[C@@H]12 | 32 (≈ 63.8 µM) | 8 (≈ 16 µM) | > 32 | 0.5 (≈ 0.997 µM) | > 32 | 0.125 (≈ 0.249 µM) | 1 (≈ 1.99 µM) | 0.125 (≈ 0.249 µM) | 16 (≈ 31.9 µM) | 32 (≈ 63.8 µM) | 4 (≈ 7.98 µM) | 0.5 (≈ 0.997 µM) | 0.25 (≈ 0.498 µM) | 8 (≈ 16 µM) | 32 (≈ 63.8 µM)
